# Experimental data as given in ChEMBL document CHEMBL1667733, “Cytotoxic amide alkaloids from Piper boehmeriaefolium” (J Nat Prod, 2011).
# Activity calls are given as the source filed them. No cut-off for these calls is given here.
# Test system: HeLa
# Experiment: Cytotoxicity against human HeLa cells after 72 hrs by MTT assay
# Assay type: functional, cell-based
# How it was run: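 HeLa cells in log-phase growth, harvested with 0.01% trypsin, seeded at 3.0 × 10^3 cells/well and grown overnight at 37 °C in humidified 5% CO2. Six concentrations (100.00, 33.33, 11.11, 3.70, 1.23, 0.41 µg/mL) added in triplicate. After 72 h at 37 °C, MTT added for 3 h more, supernatant removed, DMSO added. Absorbance read at 550 nm against 690 nm reference. Doxorubicin positive control.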
Structure (SMILES),IC50,Activity
O=C(/C=C/C=C/CCCC/C=C/c1ccc2c(c1)OCO2)N1CCCC1,11.6 µg/mL,–
O=C(CCCCCCC/C=C/c1ccc2c(c1)OCO2)N1CCCC1,2.67 µg/mL,–
COc1cccc2c1C(=O)c1c(O)c3c(c(O)c1C2=O)C[C@@](O)(C(=O)CO)C[C@@H]3O[C@H]1C[C@H](N)[C@H](O)[C@H](C)O1 [DOXORUBICIN],0.163 µg/mL,–
O=C(/C=C/C=C\CC/C=C/c1ccc2c(c1)OCO2)N1CCCC1,7.42 µg/mL,–
O=C(/C=C/C=C/CC/C=C/c1ccc2c(c1)OCO2)N1CCCC1,13.7 µg/mL,–
O=C(/C=C/CCCC/C=C/c1ccc2c(c1)OCO2)N1CCCC1 [BRACHYAMIDE B],15 µg/mL,–
O=C(CC/C=C/CCCC/C=C/c1ccc2c(c1)OCO2)N1CCCC1,12.2 µg/mL,–
CCCCC/C=C/C=C/C(=O)NCCc1ccc(O)c(OC)c1,–,inactive
CCCCC/C=C/C=C/C=C/C(=O)N1CCCC1,–,inactive
CCCCC/C=C/C=C/C(=O)NCC[S+](C)[O-] (stereo not drawn),–,inactive
O=C(CCCCCC/C=C/c1ccc2c(c1)OCO2)N1CCCC1,17.9 µg/mL,–
COc1cc(CCC(=O)n2cccc2)cc(OC)c1OC,–,inactive
COc1cc(CCC(=O)n2cccc2)cc(OC)c1O,–,inactive
